A selection: hits, their analogues and other compounds. The true share with any hit is near 1.4%.
CCR6 antag: CCR6 receptor antagonists, primary screen, cell-based, CHO-K1, luminescence, beta-arrestin, uHTS; CHO-K1 CCR6 PathHunter beta-arrestin, CCL20-stimulated; inhibition, % at 20 µM; 0.49% of 340,000 active; AID 493098, 2011;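 active means compounds whose inhibition of the agonist-driven luminescence signal at 20 µM reaches about 50%, limit read from the data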;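 further: cells stimulated with CCL20 at 14 nM final; plate controls were DMSO with CCL20 for no effect and DMSO without agonist for full effect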
Target sequence (P51684 whole entry, looked up): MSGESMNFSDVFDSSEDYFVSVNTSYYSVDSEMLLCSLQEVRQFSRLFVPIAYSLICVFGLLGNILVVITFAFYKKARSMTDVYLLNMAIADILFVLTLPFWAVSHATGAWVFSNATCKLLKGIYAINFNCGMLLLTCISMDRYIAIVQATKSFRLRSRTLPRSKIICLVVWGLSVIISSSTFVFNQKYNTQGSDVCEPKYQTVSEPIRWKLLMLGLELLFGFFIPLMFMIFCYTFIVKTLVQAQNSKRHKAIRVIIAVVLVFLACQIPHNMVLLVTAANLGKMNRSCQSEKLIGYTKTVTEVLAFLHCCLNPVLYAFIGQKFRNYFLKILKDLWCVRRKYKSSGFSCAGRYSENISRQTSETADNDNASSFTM
CXCR6 inh: CXCR6 receptor inhibitors, primary screen, cell-based, beta-arrestin, luminescence, CHO-K1 PathHunter, 1536-well. C-X-C chemokine receptor type 6 (Homo sapiens), O00574. inhibition, % at 20 µM. 0.36% of 360,000 active. AID 602244, 2012; in the data active means inhibition above about 34%, passing the limit was not always enough;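 further: antagonist mode with CXCL16 agonist at 10 nM final; 0% = 10 nM CXCL16 with DMSO and 100% = unstimulated wells without agonist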
A3G deaminase: APOBEC3G DNA deaminase inhibitors, primary screen, biochemical, fluorescence, single-stranded DNA substrate, uHTS. AID 493012, 2011. recombinant A3G, ssDNA deamination FAM/TAMRA fluorescence. 0.28% of 330,000 active. DNA dC->dU-editing enzyme APOBEC-3G (Homo sapiens), Q9HC16. inhibition, % at 20 µM;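 active means inhibition of at least 40% at 20 µM, with no more than 30% in the related APOBEC3A deaminase screen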;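 further: plate controls were DMSO wells with A3G for no effect and wells lacking A3G enzyme for full effect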
APJ ag: agonists of human apelin receptor APJ, primary screen, CHO-K1 cells, PathHunter beta-arrestin, luminescence; P35414; activation, % at 20 µM; 0.11% of 330,000 active; AID 2520, 2010; 0% DMSO wells, 100% apelin;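 active means activation more than six SD over the plate average, tested at 20 µM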;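 further: 0% = DMSO alone and 100% = apelin-13 at 10 nM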
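Material: engineered CHO-K1 APJ arrestin reporter cells; amount: 1000 CHO-K1 reporter cells seeded per well; incubation: compound stimulation 90 min at 25 °C, detection 60 min; signal: luminescent beta-gal fragment complementation, chemiluminescent substrate; read-out basis: APJ agonist activity; controls: DMSO-only wells as negative, 10 nM Apelin-13 as positive control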
A3A deaminase: APOBEC3A ssDNA deaminase inhibitors, primary screen, selectivity assay for APOBEC3G inhibitor project, biochemical, FAM/TAMRA oligo cleavage fluorescence. DNA dC->dU-editing enzyme APOBEC-3A (Homo sapiens), P31941. recombinant A3A, FAM/TAMRA ssDNA deamination fluorescence. inhibition, % at 20 µM. 0.41% of 330,000 active. AID 493011, 2011;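 active means at least 40% inhibition at 20 µM here, with at most 30% in a related deaminase screen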;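 further: plate controls were A3A with DMSO for no effect and wells lacking A3A enzyme for full effect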
Target sequence (P31941 whole entry, looked up): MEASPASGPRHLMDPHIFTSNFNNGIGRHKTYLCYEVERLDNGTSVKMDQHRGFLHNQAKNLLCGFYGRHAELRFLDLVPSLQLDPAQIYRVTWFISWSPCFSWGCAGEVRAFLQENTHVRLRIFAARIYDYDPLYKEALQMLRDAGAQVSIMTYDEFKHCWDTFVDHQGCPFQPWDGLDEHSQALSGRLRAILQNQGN
APJ antagonist: antagonists of human apelin receptor APJ, primary screen, CHO-K1 cells, beta-arrestin complementation, luminescence; inhibition, % at 20 µM; 0.32% of 330,000 active; P35414;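 active means inhibition above about 40% at 20 µM, limit read from the data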;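 further: cells challenged with 10 nM apelin-13 agonist together with compound; plate controls were apelin-13 plus DMSO wells for no effect and DMSO wells lacking apelin-13 for full effect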
APJ antag confirm: APJ antagonists blocking beta-arrestin recruitment, confirmation, cell-based, luminescence, single concentration, uHTS hits. shares compounds with APJ antagonist. antagonist mode. inhibition, % at 20 µM. 66% of 950 active. AID 2766, 2010; in the data active means inhibition above about 50%
An asterisk follows results filed as active; x = no result shown.

SMILES	CCR6 antag	CXCR6 inh	A3G deaminase	APJ ag	A3A deaminase	APJ antagonist	APJ antag confirm
Cc1cc(NC(=O)c2c(F)cccc2Cl)n(-c2nc3ccccc3[nH]2)n1	60.8*	-13.8	-2.9	-1.1	5.3	55.3*	26.5
CCOc1ccccc1CN(Cc1ccco1)S(=O)(=O)c1ccc(-n2cnnn2)c(OC)c1	23.2	14.4	x	x	x	x	x
O=C(CCCOc1ccccc1)NNC(=O)c1ccncc1	-4.8	-1.8	-0.8	-2.9	-2.9	18.3	x
CCOC(=O)c1cn(CC(=O)Nc2cccc(F)c2)nn1	11.0	-8.6	-2.9	-3.2	-0.5	6.6	x
COc1ccc(OCCCC(=O)Nc2nc(-c3ccccn3)cs2)cc1	-1.3	6.9	-4.0	-2.3	0.3	2.7	x
CCOc1ccc(NC(=O)CCC(=O)Oc2ccc(C)cc2)cc1	11.6	-4.0	-5.9	-1.2	-0.2	-3.0	x
Cc1ccc(S(=O)(=O)N/N=C/c2ccc3nccnc3c2)cc1	55.9*	17.7	-1.4	-11.5	3.0	57.7*	88.1*
O=S(=O)(NCCOc1ccccc1Cl)c1ccc2oc3ccccc3c2c1	15.9	-4.1	4.0	3.7	11.5	-2.6	x
Cc1nn(CCC(=O)NNC(=S)NCC(C)C)c(C)c1Br	53.3*	38.1	-5.9	-13.6	-2.4	77.3*	114.8*
O=C(CCC(=O)N1CCOCC1)NCc1cccc(C(F)(F)F)c1	12.0	1.5	-7.2	-3.6	-4.3	24.8	x
C[C@@H]1CN([C@@H](C)CO)C(=O)CCCn2nncc2CO[C@@H]1CN(C)C(=O)C1CCCCC1	x	3.2	x	x	x	x	x
CCN(CC)S(=O)(=O)c1ccc(N2CCOCC2)c(NS(=O)(=O)c2ccc(Cl)s2)c1	x	0.2	x	x	x	x	x
Cc1ccc(/C=N/n2c(-c3ccccn3)n[nH]c2=S)o1	15.7	-8.9	30.7	-1.0	-1.1	5.8	x
COc1ccc2cc(C)c3nnc(SCc4cccnc4)n3c2c1	28.6	3.4	-1.1	-5.0	0.0	40.4*	44.1
CC(=O)c1ccc(NC(=O)CCC(=O)OCC(=O)c2cccc([N+](=O)[O-])c2)cc1	54.9*	21.9	-13.7	-14.2	-1.6	43.1*	76.8*
Cc1ccc(/C(N)=N/OC(=O)c2cccs2)cc1	-14.4	-22.5	-6.6	8.7	1.3	-48.9	x
CCn1cc(Br)c(C(=O)N2CCN(c3ccccc3)CC2)n1	-8.1	-5.7	-0.1	-1.0	-2.4	-23.2	x
Cc1ccc2cccc(N)c2n1	10.0	-0.4	3.4	2.2	-0.9	41.2*	1.6
COCOc1ccc(-c2ncc(OC)nc2NC(=O)c2ccsc2)cc1	x	2.3	x	x	x	x	x
CC(=O)Nc1ccc(NC(=O)CCC(=O)OCC(=O)c2ccc(C)c([N+](=O)[O-])c2)cc1	42.5	10.5	-4.7	-9.2	-1.9	70.2*	54.5*
CCOc1ccc(-c2c(C(=O)N/N=C/c3cccc(Br)c3)nnn2-c2nonc2N)cc1	18.0	14.9	1.0	-3.6	-1.6	44.5*	46.9
CCOc1cc2[nH]c(=O)n(CCCCC(=O)N3CCCCCC3)c(=O)c2cc1OCC	11.4	-1.8	-1.2	2.6	0.3	44.1*	1.3
C#CCOCCOCCOCCNc1nc(N2CCN(C(=O)CCCCCCCCCCNC(=O)[C@H]([C@@H](C)CC)n3cc(CCCCCN)nn3)CC2)nc(N2CCN(C(=O)CCCCCCCCCCNC(=O)[C@H](CCCCN)n3cc(CCCC(=O)O)nn3)CC2)n1	13.0	-1.3	-5.3	-5.3	-2.6	15.4	x
Cc1ccc(C(=O)COC(=O)CCC(=O)Nc2ccccc2Cl)cc1[N+](=O)[O-]	32.6	17.2	-6.4	-7.6	-2.1	44.5*	75.0*
CCN(CC)S(=O)(=O)c1cccc(N=Nc2c(O)c3ccccc3oc2=O)c1	58.9*	28.8	-3.2	-5.5	3.2	40.3*	49.9
SMILES	CCR6 antag	CXCR6 inh	A3G deaminase	APJ ag	A3A deaminase	APJ antagonist	APJ antag confirm
Cc1ccc(C(=O)COC(=O)c2ccncc2)cc1[N+](=O)[O-]	38.5	8.3	-3.5	-6.3	-2.8	46.0*	69.9*
Cc1cc(NC(=O)c2c(F)cccc2F)n(-c2nc3ccccc3[nH]2)n1	27.2	4.9	-7.9	-9.4	0.6	44.3*	4.8
Cc1nn(CCC(=O)NNC(=S)Nc2ccccc2)c(C)c1Br	27.3	7.6	-6.2	-11.9	-1.8	47.5*	100.1*
CN(Cc1ccccc1)C(=S)NC(=O)c1cccs1	22.1	9.1	-7.9	7.1	-1.5	40.8*	33.0
CCn1ccnc1CN(C)C(=O)c1ccc(OC2CCN(CCc3ccccc3)CC2)cc1	-3.3	6.7	-3.3	2.0	-3.4	14.0	x
CCOC(=O)c1cc(-c2cccc([N+](=O)[O-])c2)on1	-19.5	-2.1	-0.5	-0.4	2.7	5.8	x
Cc1ccc(CNC(=O)c2cc(-c3ccccc3)nn2CC2CC(c3cccc([N+](=O)[O-])c3)=NO2)cc1 (stereo unspecified)	2.1	2.4	-3.7	-0.9	-1.2	8.6	x
COC(=O)c1sc(N)c(C(=O)OC)c1COC(=O)c1c(C)noc1C	70.2*	58.3*	-3.6	-7.6	-0.3	45.6*	95.6*
Cc1[nH]n(-c2ccccc2)c(=O)c1C(c1ccc(O)c([N+](=O)[O-])c1)c1c(C)[nH]n(-c2ccccc2)c1=O	45.5	21.0	-2.0	-3.8	-2.0	40.1*	41.3
CC1CCCCN1C(=O)CSc1nc2cc3c(cc2c(=O)n1Cc1ccc2c(c1)OCO2)OCO3 (stereo unspecified)	3.0	10.2	-7.9	-1.3	-2.6	54.9*	57.3*
CCOc1ccc(C(C(=O)NC2CCCC2)N(C(=O)c2snc(C(N)=O)c2N)c2cccc(O)c2)cc1 (stereo unspecified)	10.6	1.6	-0.1	6.1	4.4	0.1	x
O=C1C=C(N2CCOCC2)CCC1	-2.9	-1.4	-6.1	-3.4	-3.5	-54.0	x
O=C(Nc1nc2ccc(F)cc2s1)c1ccccn1	65.1*	x	-0.8	-11.1	0.1	77.0*	68.2*
COc1ccc(S(=O)(=O)N2CCC(=O)N2)cc1	20.3	12.9	-4.6	-14.7	-1.0	46.2*	49.8
COc1cc([N+](=O)[O-])cc(/C=N/NC(=O)C(O)(c2ccccc2)c2ccccc2)c1O	36.9	28.7	-7.0	-6.6	-4.3	46.9*	29.2
Cc1cccc(N=Nc2ccc(O)c3ncccc23)c1	33.4	37.1	5.4	-12.0	5.1	41.8*	83.1*
O=[N+]([O-])c1cc(Br)cc(/C=N/n2cnnc2)c1O	45.9	22.8	-4.6	-4.2	1.6	18.1	x

High-throughput results: PubChem BioAssay, Sanford-Burnham Center for Chemical Genomics
